Test results taken from ChEMBL document CHEMBL3822431, “Hydroxychalcone inhibitors of Streptococcus mutans glucosyl transferases and biofilms as potential anticaries agents” (Bioorg Med Chem Lett, 2016).
Active and inactive are the calls of the source. The rule behind the calls is not given here.

How the values were obtained:
[1] = target: T1, Glucosyltransferase-SI (Streptococcus mutans serotype c (strain ATCC 700610 / UA159)) (UniProt P13470); assay: Inhibition of Wild-type Streptococcus mutans UA159 glucosyltransferase C at 50 uM by zymography
T1 sequence (whole entry): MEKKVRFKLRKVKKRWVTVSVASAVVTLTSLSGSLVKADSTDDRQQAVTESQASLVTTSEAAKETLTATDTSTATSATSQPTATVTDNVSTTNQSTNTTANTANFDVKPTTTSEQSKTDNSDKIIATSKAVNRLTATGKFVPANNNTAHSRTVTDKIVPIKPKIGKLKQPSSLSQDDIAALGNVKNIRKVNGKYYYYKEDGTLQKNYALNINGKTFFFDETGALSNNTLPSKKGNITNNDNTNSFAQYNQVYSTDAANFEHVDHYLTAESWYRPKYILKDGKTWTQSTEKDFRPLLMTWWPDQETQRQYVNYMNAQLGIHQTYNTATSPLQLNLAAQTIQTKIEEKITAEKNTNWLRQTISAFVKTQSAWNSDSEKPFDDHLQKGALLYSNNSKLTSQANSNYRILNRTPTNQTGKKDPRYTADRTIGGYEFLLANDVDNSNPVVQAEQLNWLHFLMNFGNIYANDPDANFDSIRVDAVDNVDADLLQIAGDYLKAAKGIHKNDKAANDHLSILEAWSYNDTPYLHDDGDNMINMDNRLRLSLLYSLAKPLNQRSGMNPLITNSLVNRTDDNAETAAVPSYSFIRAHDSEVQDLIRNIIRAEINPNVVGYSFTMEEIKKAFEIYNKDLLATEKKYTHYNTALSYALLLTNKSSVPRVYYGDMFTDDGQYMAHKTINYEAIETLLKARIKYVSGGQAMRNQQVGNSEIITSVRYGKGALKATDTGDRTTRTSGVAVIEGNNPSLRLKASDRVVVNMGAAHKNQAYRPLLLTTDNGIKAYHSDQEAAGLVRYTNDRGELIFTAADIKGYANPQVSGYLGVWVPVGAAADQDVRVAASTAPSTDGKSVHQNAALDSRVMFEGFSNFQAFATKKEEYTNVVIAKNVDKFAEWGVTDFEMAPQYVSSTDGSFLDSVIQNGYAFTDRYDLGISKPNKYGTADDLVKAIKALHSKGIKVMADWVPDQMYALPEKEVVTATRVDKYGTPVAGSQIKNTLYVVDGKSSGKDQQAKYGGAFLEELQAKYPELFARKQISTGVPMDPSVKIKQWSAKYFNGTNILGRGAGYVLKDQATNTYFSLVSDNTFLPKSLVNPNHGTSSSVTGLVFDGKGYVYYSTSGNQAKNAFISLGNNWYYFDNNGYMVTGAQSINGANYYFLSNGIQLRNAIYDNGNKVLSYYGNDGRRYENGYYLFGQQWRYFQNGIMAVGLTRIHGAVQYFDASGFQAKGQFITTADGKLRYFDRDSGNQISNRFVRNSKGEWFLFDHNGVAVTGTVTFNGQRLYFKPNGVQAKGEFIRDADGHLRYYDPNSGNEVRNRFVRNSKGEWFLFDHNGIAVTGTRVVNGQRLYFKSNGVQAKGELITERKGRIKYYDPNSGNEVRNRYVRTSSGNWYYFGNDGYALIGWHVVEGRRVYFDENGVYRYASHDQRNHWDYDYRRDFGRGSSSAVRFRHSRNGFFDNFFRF
Outline: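 Compound (50 µM) added to overnight S. mutans UA159 wild-type cultures; Gtfs concentrated from supernatants, run on duplicate SDS-PAGE; second gel used for zymogram, glucan band intensity taken as Gtf activity.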

[2] = system: Streptococcus mutans; assay: Inhibition of Gfp tagged Streptococcus mutans UA159 colony formation in guts of sucrose-dependent Drosophila colonization model at 50 uM measured 7 days post infection by fluorescent microscopy; format: functional, organism-based
Outline: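 Drosophila fed Gfp-tagged S. mutans with compound at 50 µM; DMSO as negative control, ΔgtfB mutant as biofilm-defective comparator; gut fluorescence examined by fluorescent microscopy 7 days after infection.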

Structure (SMILES)	inhibition [1]	inhibition [2]
O=C(/C=C/c1ccc(O)cc1O)c1ccc(O)cc1	Active	
O=C(/C=C/c1ccc(O)cc1O)c1cccc(O)c1 (stereo in doubt; 9a)	Active	Active
O=C(/C=C\c1ccc(O)cc1O)c1cccc(O)c1	Active	Active
O=C(/C=C\c1ccc(O)cc1O)c1ccc(O)cc1	Active	
O=C(/C=C/c1cc(O)c(O)cc1O)c1ccccc1O (stereo in doubt; 18c)	Active	
